Compound activity: PubChem, several laboratories
Rows were chosen to be rich in hits. Some 1.9% of all compounds tested hit in one or more screens of this group.
HIF act – HIF pathway transcriptional activation. U2OS HRE-luciferase reporter, luminescence; normalized: DMSO 0%, desferrioxamine 100%. activation, % at 7.5 µM (by protocol). 0.32% of 300,000 active. AID 1910;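 active = mean activation of at least 10% of the iron chelator positive control signal, with at least half of replicates also reaching 10%; inconclusive = mean and replicate majority disagree about reaching 10%; inactive = mean and most replicates under 10%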
procasp7 counter – activates human procaspase-7, counter-screen for procaspase-3 activators; P55210; recombinant procaspase-7, Ac-DEVD-pNA absorbance 405 nm; D23A/D198A/D206A triple mutant, cannot self-cleave; scale: DMSO 0, 5 µM enzyme 100; activation, % at 8.5 µM; 0.093% of 330,000 active;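 active = percent activation above the screen-wide mean plus 3 SD, cut at about 25% in these data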
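Test system: Procaspase-7 triple mutant (PC-7 D3A). Also added: Ac-DEVD-pNA substrate, 400 µM as added. Schedule: 1 h enzyme–compound preincubation and 2 h substrate reaction, both 25 °C. Signal: p-Nitroaniline absorbance at 405 nm, read at 0 and 120 min. Control set: low DMSO alone, high DMSO plus 5 µM PC-7.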
Neddyl block – cullin neddylation inhibition | inhibition, % at 25 µM | 0.58% of 360,000 active | P61081+Q13564 | TR-FRET cullin neddylation, biochemical | AID 651699; in the data active = inhibition above about 36%
Target sequence (P61081 whole entry, looked up): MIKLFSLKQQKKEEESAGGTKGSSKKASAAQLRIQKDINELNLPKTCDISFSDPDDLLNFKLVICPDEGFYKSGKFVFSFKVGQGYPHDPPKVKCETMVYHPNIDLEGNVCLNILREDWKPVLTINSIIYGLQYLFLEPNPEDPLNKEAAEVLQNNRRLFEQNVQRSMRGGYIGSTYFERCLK
Target sequence (Q13564 whole entry, looked up): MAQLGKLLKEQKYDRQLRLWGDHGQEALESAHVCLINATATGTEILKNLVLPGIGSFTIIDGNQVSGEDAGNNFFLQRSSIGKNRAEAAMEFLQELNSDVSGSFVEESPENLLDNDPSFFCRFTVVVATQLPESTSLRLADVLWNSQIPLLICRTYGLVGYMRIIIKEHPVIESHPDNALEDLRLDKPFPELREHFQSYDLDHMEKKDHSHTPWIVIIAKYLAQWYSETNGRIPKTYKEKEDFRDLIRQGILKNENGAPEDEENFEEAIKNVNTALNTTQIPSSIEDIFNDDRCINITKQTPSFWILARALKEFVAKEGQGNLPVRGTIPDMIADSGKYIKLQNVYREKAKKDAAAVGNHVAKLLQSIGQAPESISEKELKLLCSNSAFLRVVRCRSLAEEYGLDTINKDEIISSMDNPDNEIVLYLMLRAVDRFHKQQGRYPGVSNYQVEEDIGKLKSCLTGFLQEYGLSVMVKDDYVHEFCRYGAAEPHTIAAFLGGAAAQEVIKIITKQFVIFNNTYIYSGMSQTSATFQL
procasp3 activ – activates human procaspase-3; activation, % at 8.5 µM; recombinant procaspase-3 D3A, Ac-DEVD-pNA absorbance 405 nm; P42574; 0.11% of 330,000 active; AID 463141;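 active = activation above the mean of all tested compounds plus 3 SD, cut at about 21% in these data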;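 note: 0% = DMSO alone and 100% = DMSO wells spiked with extra 5 µM PC-3 D3A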
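Evaluation: percent activation relative to control range; Material: Procaspase-3 D3A mutant, all three cleavage aspartates alanine; Compound: single dose, 8.5 µM nominal compound, 0.8% DMSO; Replication: one well per compound; Signal: absorbance at 405 nm, 0 and 120 min; Schedule: 1 h preincubation plus 2 h reaction at 25 °C.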
GAA850 FXN act – activators of GAA850 frataxin (FXN) promoter | HEK293 lucGAA850 FXN promoter luciferase reporter, 24 h; percent of 10 µM SAHA response | activation, % at 6 µM | 0.56% of 360,000 active | AID 540364;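 active = activation above the average of all compounds screened plus 3 SD, cutoff fixed separately per campaign, cut at about 7.5% in these data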;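 note: 0% = DMSO wells and 100% = 10 µM SAHA wells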
Calb FLC – C. albicans growth modulation with fluconazole | C. albicans CaCi-2 (fluconazole-resistant clinical isolate) + fluconazole, Alamar Blue growth, 48 h | growth inhibition, % (test concentration not listed) | AID 1979 | 0.57% of 300,000 active;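 active = growth inhibition above about 58% in most replicates, limit read from the data, passing the limit was not always enough; inconclusive = exactly half the replicates above a set limit; inactive = most replicates below a set limit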;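 note: all wells also contain fluconazole at 8 µg/ml as a sub-toxic cotreatment; 0% = median of DMSO wells and 100% = median of geldanamycin control wells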
GAA30 counter – GAA30 FXN promoter activation counter-screen. shares compounds with GAA850 FXN act. HEK293 lucGAA30 FXN promoter luciferase, 24 h; DMSO = 0%, 5 µM ipriflavone = 100%. activation, % at 6 µM. 66% of 1,900 active;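 active = mean activation above the mean of solvent-only control wells plus 3 SD, cut at about 22% in these data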;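 note: counterscreen of GAA850 promoter hits where activity marks nonselective or luminescence artifacts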
GAA850 confirm – GAA850 FXN promoter activation confirmation. AID 588351. HEK293 lucGAA850 FXN promoter luciferase reporter, 24 h; 100% = activation by SAHA. activation, % at 6 µM. shares compounds with GAA850 FXN act. 86% of 1,900 active;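 active = mean activation above a set limit taken from the primary screen, cut at about 8% in these data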;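 note: 0% = DMSO wells and 100% = 10 µM SAHA wells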
* = called active by the depositor; ? = inconclusive; · = no result shown.

SMILES	HIF act	procasp7 counter	Neddyl block	procasp3 activ	GAA850 FXN act	Calb FLC	GAA30 counter	GAA850 confirm
N#C/C(=C\c1cn(-c2ccccc2)nc1-c1cc2ccccc2o1)c1nc2ccccc2[nH]1	2.2	3.1	·	-7.3	2.4	19.6	·	·
CCOC(=O)N1CCN(C(=O)C[C@@H]2C[C@@]3(C(=O)OCC)CCCC=C3N(Cc3ccc4c(c3)OCO4)C2=O)CC1	·	·	1.8	·	·	·	·	·
O=C(Oc1ccccc1/C=C\C(=O)c1cc2ccccc2o1)c1ccccc1	4.2	8.8	-42.7	-5.0	8.7*	-8.8	110.8*	42.7*
CS(=O)(=O)Nc1cccc(NC(=O)C2Cc3c(-c4cccc(F)c4)ccnc3O2)c1 (stereo not drawn)	·	·	-6.0	·	-6.8	·	·	·
CCc1nc2ccc(C(=O)N3CCCC(C(N)=O)C3)cn2c1N(C)Cc1ccc(OC)cc1 (stereo not drawn)	·	·	8.7	·	1.0	·	·	·
C[C@H](CO)N1C[C@H](C)[C@H](CN(C)S(=O)(=O)c2ccccc2)Oc2ccc(NC(=O)NC3CCCCC3)cc2CC1=O	·	1.6	-10.2	7.2	8.5*	·	21.7	9.2*
O=C1C(=NO)CC(c2ccccc2)N1c1ccccc1 (stereo not drawn)	·	·	-1.5	·	0.6	·	·	·
O=C(Nc1ccccc1)c1ccc(-c2ccccc2)s1	4.5	9.3	-15.4	2.6	4.2	-8.8	·	·
CCOC(=O)CNC(=S)N(Cc1cccs1)C1CCCCC1	-0.4	6.7	1.6	4.4	8.0*	19.4	12.9	9.2*
C/C(=N\NC(=O)c1c(Cl)c(C)nn1C)c1ccc(NC(=O)C2CCC2)cc1	3.3	8.2	25.1	1.0	-1.5	2.9	·	·
CCN(CC)S(=O)(=O)c1ccc(N2CC(C(=O)Nc3cccc(C(=O)NC4CC4)c3)CC2=O)cc1 (stereo not drawn)	·	·	-21.6	·	0.1	·	·	·
COCC(C)NC(=O)NC1(C(F)(F)F)Oc2ccc(Cl)cc2O1 (stereo not drawn)	2.0	-22.6	2.1	-8.7	10.2*	-25.7	19.9	18.2*
CCCn1c2ccccc2c2cc(C(=O)O)ccc21	-0.4	5.0	4.3	4.4	2.2	39.6	·	·
CCOC(=O)C1=C(O)/C(=C/c2ccc(OCC(=O)O)c(OCC)c2)SC1=Nc1ccc(OC)cc1	0.5	-1.8	-0.1	-14.4	3.1	0.2	·	·
COc1ccccc1C(=O)Nc1ccc2c(c1)nc1n2CCSC1	·	10.4	25.7	7.3	8.0*	·	98.1*	26.6*
COc1ccc(-c2noc(-c3ccoc3C)n2)cc1	2.4	-5.0	2.1	2.9	4.4	-20.0	·	·
O=C(CN1CCN(Cc2ccccc2F)C1=O)NCc1cccnc1	-0.2	11.9	-5.2	9.6	12.9*	-5.0	15.7	5.1
C[C@]12c3[nH]c4ccccc4c3CCN1C(=O)C(CC(=O)NCCCn1ccnc1)C[C@@H]2C(=O)N1CCCCC1 (stereo partly drawn)	·	3.7	-3.5	1.6	0.9	·	·	·
C(=N\Nc1nc2ccccc2[nH]1)/c1c[nH]c2ccccc12	3.1	-2.2	4.6	9.3	9.8*	2.1	128.8*	43.5*
Cc1oc(-c2cccs2)nc1CNC[C@H]1O[C@@H](n2cnc(C(N)=O)n2)[C@H](O)[C@@H]1O	·	·	-6.9	·	1.0	·	·	·
O=C(Nc1cccc(Cl)c1)c1csc(COCCO)n1	·	·	-6.9	·	2.9	·	·	·
CC(C)C(=O)N1CCCC1(C)C(=O)Nc1ccc(-n2cncn2)cc1 (stereo not drawn)	·	·	-1.2	·	-0.1	·	·	·
COc1cccc(CNC(=O)Cn2cc3c(n2)CCCC3)c1	0.0	10.5	0.3	-3.9	15.9*	0.7	22.9*	10.0*
Nc1nc(N)nc(-c2cc(F)ccc2O)n1	·	-2.9	34.0	-5.0	11.9*	·	66.9*	41.7*
